Data taken from ChEMBL document CHEMBL4138183, “Diselaginellin B, an Unusual Dimeric Molecule from Selaginella pulvinata, Inhibited Metastasis and Induced Apoptosis of SMMC-7721 Human Hepatocellular Carcinoma Cells” (J Nat Prod, 2017).
The source made the active and inactive calls. No cut-off for these calls is given here.

Key:
SMMC-7721 [1] = experiment: Down regulation of COX2 mRNA expression in human SMMC7721 cells at 8 uM by RT-qPCR analysis; type: functional, cell-based
How it was run: (§1)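 Cells exposed to 8 μM; target mRNA quantified by RT-qPCR normalized to actin; means ± SD, n = 3.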

SMMC-7721 [2] = experiment: Antimetastatic activity against human SMMC7721 cells assessed as reduction in cell invasion at 1 uM after 48 hrs using crystal violet staining by matrigel based fluorescence microscopic analysis relative to control; type: functional
How it was run: (§2)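 Transwell invasion: filter (8 μm pore) coated with matrigel for 2 h at 37 °C; 2 × 10^4 cells seeded in serum-free RPMI on upper surface with test agent 48 h; 10% FBS medium in lower chamber. Non-invaded cells swabbed off; invaded cells crystal violet stained, counted in five random fields by fluorescence microscopy. Paclitaxel 100 nM positive control; means ± SD, n = 3.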

SMMC-7721 [3] = experiment: Induction of apoptosis in human SMMC7721 cells assessed as live cells at 5 uM after 48 hrs by Annexin-V-FITC/propidium iodide staining based flow cytometric method (reference value: 95.75%); type: functional
SMMC-7721 [4] = experiment: Cytotoxicity against human SMMC7721 cells assessed as reduction in cell viability after 48 hrs by MTT assay; type: functional, cell-based; details: SMMC-7721, 48 h
How it was run: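 MTT viability: 5 × 10^4 cells/well seeded, cultured overnight, treated with graded concentrations 48 h; MTT (5 mg/mL stock) added 4 h, formazan dissolved in DMSO, absorbance read at 490 nm.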

SMMC-7721 [5] = experiment: Induction of apoptosis in human SMMC7721 cells assessed as necrotic cells at 10 uM after 48 hrs by Annexin-V-FITC/propidium iodide staining based flow cytometric method (reference value: 0.82%); type: functional
SMMC-7721 [6] = experiment: Down regulation of CEACAM7 mRNA expression in human SMMC7721 cells at 8 uM by RT-qPCR analysis; type: functional, cell-based; how it was run: as §1
SMMC-7721 [7] = experiment: Induction of apoptosis in human SMMC7721 cells assessed as necrotic cells at 2.5 uM after 48 hrs by Annexin-V-FITC/propidium iodide staining based flow cytometric method (reference value: 0.82%); type: functional
SMMC-7721 [8] = experiment: Antimetastatic activity against human SMMC7721 cells assessed as reduction in cell migration at 0.5 to 2 uM after 48 hrs by crystal violet staining based fluorescence microscopic analysis; type: functional
How it was run: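 Migration through uncoated Transwell filter (8 μm pore): 2 × 10^4 cells in serum-free RPMI on upper side, treated 0.5, 1 or 2 μM for 48 h; lower chamber 10% FBS medium. Upper-surface cells removed by swab; underside cells crystal violet stained and scored in five random fields under fluorescence microscope. Paclitaxel 100 nM positive control; n = 3.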

SMMC-7721 [9] = experiment: Down regulation of COX1 mRNA expression in human SMMC7721 cells at 8 uM by RT-qPCR analysis; type: functional, cell-based; how it was run: as §1
SMMC-7721 [10] = experiment: Upregulation of DLD mRNA expression in human SMMC7721 cells at 8 uM by RT-qPCR analysis; type: functional, cell-based; how it was run: as §1
SMMC-7721 [11] = experiment: Induction of apoptosis in human SMMC7721 cells assessed as late apoptotic cells at 5 uM after 48 hrs by Annexin-V-FITC/propidium iodide staining based flow cytometric method (reference value: 1.17%); type: functional
SMMC-7721 [12] = experiment: Down regulation of MAGP2 mRNA expression in human SMMC7721 cells at 8 uM by RT-qPCR analysis; type: functional, cell-based; how it was run: as §1
SMMC-7721 [13] = experiment: Induction of apoptosis in human SMMC7721 cells assessed as late apoptotic cells at 10 uM after 48 hrs by Annexin-V-FITC/propidium iodide staining based flow cytometric method (reference value: 1.17%); type: functional
SMMC-7721 [14] = experiment: Induction of apoptosis in human SMMC7721 cells assessed as live cells at 2.5 uM after 48 hrs by Annexin-V-FITC/propidium iodide staining based flow cytometric method (reference value: 95.75%); type: functional
SMMC-7721 [15] = experiment: Antimetastatic activity against human SMMC7721 cells assessed as reduction in cell invasion at 2 uM after 48 hrs using crystal violet staining by matrigel based fluorescence microscopic analysis relative to control; type: functional; how it was run: as §2
SMMC-7721 [16] = experiment: Induction of apoptosis in human SMMC7721 cells assessed as necrotic cells at 5 uM after 48 hrs by Annexin-V-FITC/propidium iodide staining based flow cytometric method (reference value: 0.82%); type: functional
SMMC-7721 [17] = experiment: Antimetastatic activity against human SMMC7721 cells assessed as reduction in cell invasion at 0.5 uM after 48 hrs using crystal violet staining by matrigel based fluorescence microscopic analysis relative to control; type: functional; how it was run: as §2
SMMC-7721 [18] = experiment: Induction of apoptosis in human SMMC7721 cells assessed as live cells at 10 uM after 48 hrs by Annexin-V-FITC/propidium iodide staining based flow cytometric method (reference value: 95.75%); type: functional
SMMC-7721 [19] = experiment: Induction of apoptosis in human SMMC7721 cells assessed as early apoptotic cells at 10 uM after 48 hrs by Annexin-V-FITC/propidium iodide staining based flow cytometric method (reference value: 2.27%); type: functional
SMMC-7721 [20] = experiment: Cell cycle arrest in human SMMC7721 cells assessed as increase in G1 population at 2.5 to 5 uM after 48 hrs by propidium iodide staining based flow cytometric method; type: functional
How it was run: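 Cells exposed 48 h to 2.5 or 5 μM, PBS-washed, fixed in 70% ethanol at 4 °C overnight, centrifuged, RNase treated 37 °C 30 min, then PI stained 30 min in dark; G1/S/G2 distribution by flow cytometry; means ± SD, n = 3.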

SMMC-7721 [21] = experiment: Down regulation of NNMT mRNA expression in human SMMC7721 cells at 8 uM by RT-qPCR analysis; type: functional, cell-based; how it was run: as §1
SMMC-7721 [22] = experiment: Induction of apoptosis in human SMMC7721 cells after 48 hrs by Annexin-V-FITC/propidium iodide staining based flow cytometric method; type: functional, cell-based
SMMC-7721 [23] = experiment: Induction of apoptosis in human SMMC7721 cells assessed as late apoptotic cells at 2.5 uM after 48 hrs by Annexin-V-FITC/propidium iodide staining based flow cytometric method (reference value: 1.17%); type: functional
SMMC-7721 [24] = experiment: Induction of apoptosis in human SMMC7721 cells assessed as early apoptotic cells at 5 uM after 48 hrs by Annexin-V-FITC/propidium iodide staining based flow cytometric method (reference value: 2.27%); type: functional
SMMC-7721 [25] = experiment: Induction of apoptosis in human SMMC7721 cells assessed as early apoptotic cells at 2.5 uM after 48 hrs by Annexin-V-FITC/propidium iodide staining based flow cytometric method (reference value: 2.27%); type: functional
SMMC-7721 [26] = experiment: Down regulation of TSPAN8 mRNA expression in human SMMC7721 cells at 8 uM by RT-qPCR analysis; type: functional, cell-based; how it was run: as §1

With `O=C1C=CC(=C(c2ccc(O)cc2)c2c(-c3ccc(O)cc3)ccc(CO)c2C#Cc2ccc(OCc3ccc(-c4ccc(O)cc4)c(C(=C4C=CC(=O)C=C4)c4ccc(O)cc4)c3C#Cc3ccc(O)cc3)cc2)C=C1` the Activity (SMMC-7721 [1]) was “Active”, the “fold change (FC)” value (SMMC-7721 [2]) was 0.42 and the Activity (SMMC-7721 [3]) was 58.59%. For the same compound, the IC50 (SMMC-7721 [4]) was 9 µM, the Activity (SMMC-7721 [5]) was 1.15% and the Activity (SMMC-7721 [6]) was “Active”. For the same compound, the Activity (SMMC-7721 [7]) was 0.89%, the Activity (SMMC-7721 [8]) was “Active” and the Activity (SMMC-7721 [9]) was “Active”. The Activity (SMMC-7721 [10]) was “Active”, the Activity (SMMC-7721 [11]) was 32.3% and the Activity (SMMC-7721 [12]) was “Active”. For the same compound, the Activity (SMMC-7721 [13]) was 29.8%, the Activity (SMMC-7721 [14]) was 82.58% and the “fold change (FC)” value (SMMC-7721 [15]) was 0.39. For the same compound, the Activity (SMMC-7721 [16]) was 1.54%, the “fold change (FC)” value (SMMC-7721 [17]) was 0.53 and the Activity (SMMC-7721 [18]) was 47.83%. For the same compound, the Activity (SMMC-7721 [19]) was 21.22%, the Activity (SMMC-7721 [20]) was “Active” and the Activity (SMMC-7721 [21]) was “Active”. The Activity (SMMC-7721 [22]) was “Dose-dependent effect”, the Activity (SMMC-7721 [23]) was 11.13% and the Activity (SMMC-7721 [24]) was 7.57%. The Activity (SMMC-7721 [25]) was 5.4% and the Activity (SMMC-7721 [26]) was “Active”.
